Compound activity as filed in PubChem BioAssay.
Shown is part of a subset that was picked to be rich in hits.
PGC1a Ac signal = raises PGC1a acetylation signal in U2OS cells; activation, % at 15.6 µM; U2OS PGC1a acetylation AlphaScreen, overnight; AID 651723; 350,000 compounds, 0.21% hits;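 active = every replicate reaching activation of at least 50%, whatever the mean replicate activation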;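 note: hits raise the AlphaScreen acetylation signal above neutral controls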
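Test system: U2OS cells expressing flag-PGC1a plus GCN5; Amount: 7000 U2OS cells per well; Compound: single test concentration per compound; Incubation: compound overnight at 37 °C, each detection step 1 h RT; Signal: AlphaScreen lysate read.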
* hit, by the source's call.

SMILES	PGC1a Ac signal
CCn1c2ccccc2c2cc(/C=N/n3cn[nH]c3=S)ccc21	-42
O=C(NCCN1CCOCC1)c1ccc(=O)oc1	52*
Cc1cccc(NC(=O)CNC(=O)Cn2ncc(Cl)c(Cl)c2=O)c1C	-51
C=CS(=O)(=O)N(Cc1ccc(Cl)c(Cl)c1)C[C@@H](O)CO	65*
CCOc1nc(NC(=O)NS(=O)(=O)c2ccccc2F)nc(-c2ccccc2)n1	-50
NC(=O)NC(=O)Nc1ccccc1Cl	-54
Cc1cccc(N2C(=O)C(Cl)=C(N3CCOCC3)C2=O)c1	-81
COc1cc(-c2cnc3c(NC=O)cc(-c4ccc(C)cc4)cn23)cc(OC)c1OC	89*
CCCC(=O)Nc1ccc(C(=O)N/N=C/c2cccnc2)cc1	69*
COC(=O)/C(=C\Nc1cccc(Cl)c1C)c1ncc(C(F)(F)F)cc1Cl	-41
COc1ccc(N(C)S(=O)(=O)c2cccc(C(=O)Nc3ccc(-n4cnnn4)cc3)c2)cc1	67*
C/C=C/Cn1c(SCc2ccc(Cl)cc2)nc2c1c(=O)[nH]c(=O)n2C	-50
Cc1nc(N(CCO)C2CCCCC2)c2nnn(Cc3ccccc3)c2n1	-40
Cc1ccc(S(=O)(=O)N2CCN(C(=O)N3CCOCC3)CC2)cc1C	-42
CCc1c(C)nc(SCC(=O)Nc2ccc3c(c2)OCCO3)[nH]c1=O	-46
O=C(Nc1ccc(C(F)(F)F)cc1)N1C[C@@H]2N[C@H](C1)C2c1ccc(/C=C/c2ccccc2)cc1 (some centres undefined)	-73
NC(=S)N/N=C/c1cccc(O)c1O	76*
Cc1noc(C)c1S(=O)(=O)Nc1ccc2c(c1)C(=O)N([C@H](C)CO)C[C@@H](C)[C@@H](CN(C)S(=O)(=O)c1cccs1)OCCCC[C@H](C)O2	-51
Cc1ccc(/C=C2/CNC/C(=C/c3ccc(C)cc3)C2=O)cc1	-74
Cc1occc1C(=O)N/N=C/C(Br)=C/c1ccccc1	164*
CCN(CC)c1cc(Cl)nc(N)n1	-43
CC(C)(C)C(=O)/C(=C\c1cccc([N+](=O)[O-])c1)n1cncn1	-96
CC(C)(C)C(=O)NC(C(N)=O)=C(Cl)Cl	65*
C[C@H](CO)N1C[C@H](C)[C@H](CN(C)S(=O)(=O)c2cn(C)cn2)OCCCC[C@H](C)Oc2ccc(NC(=O)Nc3cccc4ccccc34)cc2C1=O	-52
O=C(Nc1ccc([N+](=O)[O-])cn1)c1ccc(Br)o1	-43
SMILES	PGC1a Ac signal
Cn1nc(-c2ccccn2)nc2c(=O)n(C)c(=O)nc1-2	-80
COC(=O)c1cccc(NC(=O)CSc2nnc(C)n2C)c1	-47
COC(=O)C1=NN(C(=O)c2ccccc2)C(O)(c2ccc([N+](=O)[O-])cc2)C1 (centres undefined)	115*
Cc1ccc(CC(=O)Nc2nccs2)cc1	-51
C[C@H]1CN([C@@H](C)CO)C(=O)CCCn2cc(nn2)CO[C@H]1CN(C)S(=O)(=O)c1ccc(Cl)cc1	-49
CC(C)Cc1nnc(NC(=O)c2cc3c(s2)CCC3)s1	-43
Cc1ccc(S(=O)(=O)N2CCN(S(=O)(=O)c3ccc(C)cc3)C2c2ccccc2)cc1	110*
CC(C)C#Cc1ccc([C@@H]2[C@H]3CN(C(=O)NC4CCCC4)CC(=O)N3[C@H]2CO)cc1	-48
O=C1CC(Sc2nnc(-c3ccccc3O)o2)C(=O)N1c1ccccc1 (centres undefined)	86*
Cc1ccc(-c2nnc(Nc3ccccc3)c3ccccc23)cc1S(=O)(=O)NCC1CCCO1 (centres undefined)	120*
Cc1cc(C)cc(C(=O)Nc2ccc3[nH]c(=O)[nH]c3c2)c1	-48
CCN1/C(=C/c2ccc3cccc(C)c3[n+]2CC)Sc2ccccc21	185*
CC(C)c1nc2sc3c(NCc4ccco4)ncnc3c2c2c1COC(C)(C)C2	-59
CC(C)CC(OC(=O)c1cccs1)C(=O)NCc1ccco1 (centres undefined)	86*
Clc1ccccc1OCCCCN1CCCC1	-42
COC(=O)[C@]1(Cc2ccccc2)N=C(c2ccc(OCCCO)cc2)O[C@@H]1c1ccccc1	77*
O=C(c1cc([N+](=O)[O-])ccc1N1CCCC1)N1CCCC1	-52
COc1ccc(S(=O)(=O)Nc2ccc3c(c2)C(=O)N([C@H](C)CO)C[C@H](C)[C@H](CN(C)S(=O)(=O)c2cn(C)cn2)OCCCC[C@@H](C)O3)cc1	-55
O=c1cc(CSc2ccccn2)[nH]c(=O)[nH]1	-44
CS(=O)(=O)N1CCCC(C(=O)NCc2ccccn2)C1 (centres undefined)	-47
Cc1ccc(-c2n[nH]c(=S)n2/N=C/c2cccn2C)cc1	-50
CCC(=O)N1CCN(c2ccc(Cl)cc2NC(=O)c2ccc([N+](=O)[O-])o2)CC1	62*
Cc1nc2ccccn2c1C(=O)/C=C/c1ccc(F)cc1	-41
O=C(N/N=C/c1ccccc1C(=O)O)c1cccc(S(=O)(=O)Nc2cc(Cl)ccc2Cl)c1	-47
COc1ccc(NC(=O)N(C)C[C@@H]2OCCCC[C@@H](C)Oc3ccc(NC(=O)Cc4ccccc4)cc3C(=O)N([C@H](C)CO)C[C@@H]2C)cc1	-51
SMILES	PGC1a Ac signal
Cc1ccc(NC(=O)COC(=O)COc2ccc(Cl)cc2)c([N+](=O)[O-])c1	-40
Cc1ccc(NC(=O)c2ccc([N+](=O)[O-])o2)cc1S(=O)(=O)N1CCOCC1	191*
COC(=O)c1ccc(CSc2nc3c(cnn3-c3ccc(Cl)cc3)c(=O)[nH]2)o1	-53
CC(C)CC#Cc1ccc2c(c1)O[C@H](CN(C)Cc1ccccc1)[C@@H](C)CN([C@H](C)CO)S2(=O)=O	-52
O=C(/C(=C/O)N=Nc1ccccc1)c1ccco1	-42
O=C1NC(=S)S/C1=C\C=C\c1ccc([N+](=O)[O-])o1	73*
Cc1ccc(S(=O)(=O)N2C[C@@H]3N[C@H](C2)[C@@H]3c2ccc(-c3cccc(C)c3)cc2)cc1	66*
COC(=O)c1ccc2[nH]c3cccc(/C(=C/c4ccccc4)c4ccccc4)c3c2c1	61*
CCOC(=O)C1(Cc2cccc(F)c2)CCN(Cc2c(C)nn(CC)c2C)CC1	-48
C[C@H]1CCCCO[C@H](CN(C)C(=O)Nc2cccc3ccccc23)[C@@H](C)CN([C@@H](C)CO)C(=O)c2cc(N(C)C)ccc2O1	65*
C[C@@H]1CN([C@H](C)CO)C(=O)c2cc(C3=CCCCC3)cnc2O[C@@H]1CN(C)Cc1ccccc1	-44
C[C@@H]1CN([C@H](C)CO)C(=O)c2cc(NC(=O)Cc3ccccc3)ccc2O[C@@H]1CN(C)Cc1ccncc1	-49
CCN(c1ccccc1)S(=O)(=O)c1ccc(OC)c(NC(=O)Cc2ccc(F)cc2)c1	-40
Cc1nnc2sc(-c3ccc(NC(=O)c4ccc(-c5ccc(Cl)cc5Cl)o4)cc3)nn12	98*
CO[C@H]1CN(C)C(=O)c2ccc(NS(=O)(=O)c3ccccc3)cc2OC[C@H](C)N(C(=O)NC(C)C)C[C@@H]1C	-59
C=C1C(=O)[C@]23C[C@H]1CC[C@H]2[C@]1(C)[C@@H](OC(C)=O)CC[C@@](C)(C(=O)OC)[C@H]1C[C@@H]3OC(C)=O	-94
C/C(=C\C(=O)N1CCc2ccccc21)C(=O)O	60*
COc1ccc(C(=O)Nc2cccc(NC(=O)c3ccc(OC)c(OC)c3)n2)cc1OC	-61
C[C@H]1CN([C@@H](C)CO)C(=O)c2cc(NC(=O)Nc3cccc4ccccc34)ccc2O[C@H]1CN(C)S(=O)(=O)c1ccc(Cl)cc1	-41
